According to ChEMBL document CHEMBL1255504, “Functional profiling of p53-binding sites in Hdm2 and Hdmx using a genetic selection system” (Bioorg Med Chem, 2010):
Values belong to the molecule of their own block, whether it stands above or below them. Active and inactive are the calls of the source. The calls are words filed in the database; no cut-off is given here. Where a SMILES comes first, the peptide text is derived from it. The star is where a group is joined. Isobutyryl = CC(C)C(=O)*; Piperidide = C1CCN(*)CC1; Cbz = O=C(OCc1ccccc1)*; PhAc = O=C(Cc1ccccc1)*; Boc = CC(C)(C)OC(=O)*; NHBn = c1ccc(CN*)cc1; Piv = CC(C)(C)C(=O)*; NHtBu = CC(C)(C)N*

Columns and labels:
[1] = target: T1, E3 ubiquitin-protein ligase Mdm2 (Homo sapiens, UniProt Q00987); assay: Inhibition of GST-tagged p53 binding to Hdm2 by ELISA
[2] = Solubility of the compound; type: physicochemical
[3] = target: T2, Protein Mdm4 (Homo sapiens) (UniProt O15151); assay: Inhibition of GST-tagged MDMX expressed in Escherichia coli harboring integrated p53-MDMX protein assessed as blockade of enzyme-p53 interaction by beta-galactosidase assay; parameters: concentration or dose not given beside the values; settings: concentration not given here
T2 sequence (whole entry): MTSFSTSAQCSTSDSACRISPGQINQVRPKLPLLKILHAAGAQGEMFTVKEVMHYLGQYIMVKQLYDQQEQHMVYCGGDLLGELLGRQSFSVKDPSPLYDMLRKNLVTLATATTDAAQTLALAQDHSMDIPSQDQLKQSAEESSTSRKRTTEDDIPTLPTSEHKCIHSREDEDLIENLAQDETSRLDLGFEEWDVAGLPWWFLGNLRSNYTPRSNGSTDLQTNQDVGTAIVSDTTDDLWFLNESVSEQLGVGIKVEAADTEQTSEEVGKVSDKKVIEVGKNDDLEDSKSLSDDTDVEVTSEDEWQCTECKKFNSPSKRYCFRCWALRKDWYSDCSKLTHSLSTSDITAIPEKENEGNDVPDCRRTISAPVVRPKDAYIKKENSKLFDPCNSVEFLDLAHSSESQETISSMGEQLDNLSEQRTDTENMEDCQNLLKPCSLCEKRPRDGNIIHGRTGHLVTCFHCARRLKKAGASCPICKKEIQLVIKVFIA
Procedure, shortened: (§1)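 E. coli reporter strain SNS126 (HIS3-KanR-lacZ) carrying chromosomally integrated DBD-fusion repressor halves (Hdm2–p53 or Hdmx–p53), transformed with SICLOPPS cyclic-peptide constructs and tested in both native and opposite strains. Cells grown on solid LB with 32 µM IPTG plus 9.7 µM L-arabinose; β-galactosidase measured by ONPG hydrolysis. % derepression = percent β-galactosidase enhancement relative to unrepressed (DBD-only) control.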

[4] = target: T2, Protein Mdm4 (Homo sapiens); assay: Inhibition of GST-tagged MDMX expressed in Escherichia coli harboring integrated p53-MDMX protein assessed as enzyme-p53 interaction by beta-galactosidase assay; parameters: concentration or dose not given beside the values; settings: concentration not given here; procedure, shortened: as §1
[5] = target: T2, Protein Mdm4 (Homo sapiens); assay: Inhibition of GST-tagged MDMX expressed in Escherichia coli harboring integrated p53-MDMX protein assessed as enhancement of enzyme-p53 interaction by beta-galactosidase assay; parameters: concentration or dose not given beside the values; settings: concentration not given here; procedure, shortened: as §1
[6] = target: T2, Protein Mdm4 (Homo sapiens); assay: Inhibition of GST-tagged MDMX expressed in Escherichia coli harboring integrated p53-Hmd2 protein assessed as enzyme-p53 interaction by beta-galactosidase assay; parameters: concentration or dose not given beside the values; settings: concentration not given here; procedure, shortened: as §1
[7] = target: T2, Protein Mdm4 (Homo sapiens); assay: Inhibition of GST-tagged MDMX expressed in Escherichia coli harboring integrated p53-Hmd2 protein assessed as enhancement of enzyme-p53 interaction by beta-galactosidase assay; parameters: concentration or dose not given beside the values; settings: concentration not given here; procedure, shortened: as §1
[8] = target: T2, Protein Mdm4 (Homo sapiens); assay: Inhibition of GST-tagged MDMX expressed in Escherichia coli harboring integrated p53-Hmd2 protein assessed as blockade of enzyme-p53 interaction by beta-galactosidase assay; settings: concentration not given here; procedure, shortened: as §1
[9] = target: T1, E3 ubiquitin-protein ligase Mdm2; assay: Inhibition of GST-tagged Hdm2 expressed in Escherichia coli harboring integrated p53-Hmd2 protein assessed as enhancement of enzyme-p53 interaction by beta-galactosidase assay; settings: concentration not given here; procedure, shortened: as §1
Target sequence in this assay (Q00987 whole entry, looked up): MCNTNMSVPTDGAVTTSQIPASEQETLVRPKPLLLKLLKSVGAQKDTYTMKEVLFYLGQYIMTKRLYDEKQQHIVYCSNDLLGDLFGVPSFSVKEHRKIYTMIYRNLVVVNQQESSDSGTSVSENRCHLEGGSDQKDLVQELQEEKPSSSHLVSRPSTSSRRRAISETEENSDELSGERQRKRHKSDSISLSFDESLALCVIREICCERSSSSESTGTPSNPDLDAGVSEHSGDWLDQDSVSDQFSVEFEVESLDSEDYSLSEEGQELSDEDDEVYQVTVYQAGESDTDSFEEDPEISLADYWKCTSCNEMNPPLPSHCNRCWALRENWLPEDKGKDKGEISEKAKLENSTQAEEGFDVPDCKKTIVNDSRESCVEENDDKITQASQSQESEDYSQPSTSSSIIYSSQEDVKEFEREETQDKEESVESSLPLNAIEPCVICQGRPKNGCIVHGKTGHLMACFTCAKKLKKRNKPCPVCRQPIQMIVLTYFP

[10] = target: T1, E3 ubiquitin-protein ligase Mdm2; assay: Inhibition of GST-tagged Hdm2 expressed in Escherichia coli harboring integrated p53-Hmd2 protein assessed as blockade of enzyme-p53 interaction by beta-galactosidase assay; settings: concentration not given here; procedure, shortened: as §1
Target sequence in this assay (Q00987 whole entry, looked up): as above

[11] = target: T1, E3 ubiquitin-protein ligase Mdm2; assay: Inhibition of GST-tagged Hdm2 expressed in Escherichia coli harboring integrated p53-MDMX protein assessed as enzyme-p53 interaction by beta-galactosidase assay; settings: concentration not given here; procedure, shortened: as §1
Target sequence in this assay (Q00987 whole entry, looked up): as above

[12] = target: T1, E3 ubiquitin-protein ligase Mdm2; assay: Inhibition of GST-tagged Hdm2 expressed in Escherichia coli harboring integrated p53-MDMX protein assessed as enhancement of enzyme-p53 interaction by beta-galactosidase assay; settings: concentration not given here; procedure, shortened: as §1
Target sequence in this assay (Q00987 whole entry, looked up): as above

[13] = target: T1, E3 ubiquitin-protein ligase Mdm2; assay: Inhibition of GST-tagged Hdm2 expressed in Escherichia coli harboring integrated p53-Hmd2 protein assessed as enzyme-p53 interaction by beta-galactosidase assay; settings: concentration not given here; procedure, shortened: as §1
Target sequence in this assay (Q00987 whole entry, looked up): as above

[14] = target: T1, E3 ubiquitin-protein ligase Mdm2; assay: Inhibition of GST-tagged Hdm2 expressed in Escherichia coli harboring integrated p53-MDMX protein assessed as blockade of enzyme-p53 interaction by beta-galactosidase assay; settings: concentration not given here; procedure, shortened: as §1
Target sequence in this assay (Q00987 whole entry, looked up): as above

Molecule: CC(C)(C)OC(=O)N[C@@H](CCCNC(=N)N)C(=O)N[C@@H](Cc1c[nH]c2ccccc12)C(=O)N[C@@H](Cc1ccccc1)C(=O)N1CCCCC1
inhibition [1]: inactive

Molecule: CC(C)COC(=O)N[C@@H](CCCNC(=N)N)C(=O)N[C@@H](Cc1c[nH]c2ccccc12)C(=O)N[C@@H](Cc1ccccc1)C(=O)NC(C)(C)C
inhibition [1]: inactive

Molecule: CC(C)COC(=O)N[C@@H](CCCNC(=N)N)C(=O)N[C@@H](Cc1c[nH]c2ccccc12)C(=O)N[C@@H](Cc1ccccc1)C(=O)NCc1ccccc1
inhibition [1]: inactive

Molecule: CC(C)(C)OC(=O)N[C@@H](CCCNC(=N)N)C(=O)N[C@@H](Cc1c[nH]c2ccccc12)C(=O)N[C@@H](Cc1ccccc1)C(=O)NCc1ccccc1 (Boc-Arg-Trp-Phe-NHBn)
inhibition [1]: inactive

Molecule: N=C(N)NCCC[C@H](NC(=O)OCc1ccccc1)C(=O)N[C@@H](Cc1c[nH]c2ccccc12)C(=O)N[C@@H](Cc1ccccc1)C(=O)N1CCCCC1 (Cbz-Arg-Trp-Phe-Piperidide)
inhibition [1]: inactive

Molecule: CC(C)C(=O)N[C@@H](CCCNC(=N)N)C(=O)N[C@@H](Cc1c[nH]c2ccccc12)C(=O)N[C@@H](Cc1ccccc1)C(=O)NC(C)(C)C (Isobutyryl-Arg-Trp-Phe-NHtBu)
inhibition [1]: inactive

Molecule: CC(C)(C)NC(=O)[C@H](Cc1ccccc1)NC(=O)[C@H](Cc1c[nH]c2ccccc12)NC(=O)[C@H](CCCNC(=N)N)NC(=O)Cc1ccccc1 (PhAc-Arg-Trp-Phe-NHtBu)
inhibition [1]: inactive

Molecule: H-CDLRWF-OH
inhibition [3]: 76% | inhibition [4]: 86% | inhibition [5]: 45% | inhibition [6]: 37% | inhibition [7]: 4% | inhibition [8]: 6%

Molecule: H-CHLRWL-OH
inhibition [3]: 58% | inhibition [4]: 75% | inhibition [5]: 34% | inhibition [6]: 41% | inhibition [7]: 7% | inhibition [8]: 10%

Molecule: H-CIFYYV-OH
inhibition [9]: 34% | inhibition [10]: 51% | inhibition [11]: 66% | inhibition [12]: 24% | inhibition [13]: 67% | inhibition [14]: 42%

Molecule: H-CIWWYM-OH
inhibition [9]: 8% | inhibition [10]: 12% | inhibition [11]: 70% | inhibition [12]: 29% | inhibition [13]: 41% | inhibition [14]: 49%

Molecule: H-CKAVLF-OH
inhibition [3]: 51% | inhibition [4]: 71% | inhibition [5]: 30% | inhibition [6]: 38% | inhibition [7]: 5% | inhibition [8]: 7%

Molecule: H-CLFFNY-OH
inhibition [3]: 47% | inhibition [4]: 69% | inhibition [5]: 28% | inhibition [6]: 45% | inhibition [7]: 12% | inhibition [8]: 18%

Molecule: H-CLWWYM-OH
inhibition [9]: 12% | inhibition [10]: 18% | inhibition [11]: 65% | inhibition [12]: 24% | inhibition [13]: 45% | inhibition [14]: 41%

The next lines start with the values.

inhibition [1]: inactive
Molecule: CC(C)(C)NC(=O)[C@H](Cc1ccccc1)NC(=O)[C@H](Cc1c[nH]c2ccccc12)NC(=O)[C@H](CCCNC(=N)N)NC(=O)OC(C)(C)C (Boc-Arg-Trp-Phe-NHtBu)

solubility [2]: Insoluble
Molecule: CC(C)[C@H](NC(=O)[C@H](Cc1ccc(O)cc1)NC(=O)[C@H](Cc1ccc(O)cc1)NC(=O)[C@H](Cc1ccccc1)NC(=O)OC(C)(C)C)C(=O)N1CCCCC1 (Boc-FYYV-Piperidide)

solubility [2]: Insoluble
Molecule: CC[C@H](C)[C@H](NC(=O)OC(C)(C)C)C(=O)N[C@@H](Cc1ccccc1)C(=O)N[C@@H](Cc1ccc(O)cc1)C(=O)N[C@@H](Cc1ccc(O)cc1)C(=O)N[C@H](C(=O)N1CCCCC1)C(C)C (Boc-IFYYV-Piperidide)

inhibition [1]: inactive
Molecule: N=C(N)NCCC[C@H](NC(=O)OCc1ccccc1)C(=O)N[C@@H](Cc1c[nH]c2ccccc12)C(=O)N[C@@H](Cc1ccccc1)C(=O)NCc1ccccc1 (Cbz-Arg-Trp-Phe-NHBn)

inhibition [1]: inactive
Molecule: CC(C)C(=O)N[C@@H](CCCNC(=N)N)C(=O)N[C@@H](Cc1c[nH]c2ccccc12)C(=O)N[C@@H](Cc1ccccc1)C(=O)NCc1ccccc1 (Isobutyryl-Arg-Trp-Phe-NHBn)

inhibition [1]: inactive
Molecule: N=C(N)NCCC[C@H](NC(=O)Cc1ccccc1)C(=O)N[C@@H](Cc1c[nH]c2ccccc12)C(=O)N[C@@H](Cc1ccccc1)C(=O)NCc1ccccc1 (PhAc-Arg-Trp-Phe-NHBn)

inhibition [1]: inactive
Molecule: CC(C)(C)C(=O)N[C@@H](CCCNC(=N)N)C(=O)N[C@@H](Cc1c[nH]c2ccccc12)C(=O)N[C@@H](Cc1ccccc1)C(=O)NCc1ccccc1 (Piv-Arg-Trp-Phe-NHBn)

inhibition [1]: inactive
Molecule: CC(C)(C)NC(=O)[C@H](Cc1ccccc1)NC(=O)[C@H](Cc1c[nH]c2ccccc12)NC(=O)[C@H](CCCNC(=N)N)NC(=O)C(C)(C)C (Piv-Arg-Trp-Phe-NHtBu)

Activity [1]: Dose-dependent effect | IC50 [1]: 209 µM
Molecule: CC[C@H](C)[C@@H]1NC(=O)[C@H](C)NC(=O)[C@H](C(C)C)NC(=O)[C@H](Cc2ccc(O)cc2)NC(=O)[C@H](Cc2ccc(O)cc2)NC(=O)[C@H](Cc2ccccc2)NC1=O (cyclo(AIFYYV))

inhibition [9]: 12% | inhibition [10]: 18% | inhibition [11]: 63% | inhibition [12]: 22% | inhibition [13]: 45% | inhibition [14]: 37%
Molecule: H-CMFYYI-OH

inhibition [3]: 49% | inhibition [4]: 70% | inhibition [5]: 29% | inhibition [6]: 38% | inhibition [7]: 5% | inhibition [8]: 7%
Molecule: H-CRLLDF-OH
